A short description of data set [1]: DPPH radical scavenging assay. The settings on record: 30 minutes incubations; n=4. Background: The DPPH test is a chemical assay of radical scavenging.
In data set [2] the test system is breast MCF7 cancer cell line. Kind of data set: SRB antiproliferative assay, MCF7. The class given is cell-based. (In general: The SRB assay estimates cell density from bound dye.)
The test system of data set [3] is colorectal HT29 cancer cell line. The data set is described as follows: SRB antiproliferative assay, HT29. The class given is cell-based.
The test system of data set [4] is Leukaemia K562 cancer cell line. Kind of data set: SRB antiproliferative assay, K562. In kind it is cell-based.
Data set [5] has as its system LPS-induced NO production in RAW 264.7 macrophages (Nitric oxide synthase). Kind of data set: Griess assay of LPS-induced NO production in RAW 264.7 macrophages. The conditions noted are these: read-out: NOS- IC50 value, LPS-prompted RAW264.7 macrophages, 24h incubations, n=4. In kind it is cell-based. An outline of the steps: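 LPS-stimulated RAW264.7 macrophages exposed to the test compound; NO read by Griess assay. IC50 calculated within the tested dose range. Indomethacin used as reference. Data are mean ± SD of 4 independent replicates.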
On the technique in general: The Griess reaction detects nitrite, a stable product of nitric oxide.

“And” between values parts separate entries of the source, which are not always exact repeats. Equal values may be shown once. Read-outs that look alike come from different tables or passages of the source.

`O=C1O[C@H]([C@@H](O)CO)C(O)=C1O` [Ascorbic acid]: the “DPPH radical scavenging IC50 value” in data set [1] is “(21.83±1.10) μg/mL”.
Consider `N.N.[Cl][Pt][Cl]` [Cisplatin], for which the IC50 was 28.1 ± 4.4 µM in data set [2] (read-out: Cytotoxicity (as of %Control) IC50 value, MCF7, 72 h incubations, n=4); 28 µM in data set [2] (read-out: Cytotoxicity (as of %Control) IC50 value, MCF7, 72 h incubations, n=4, listed as cisplatin); 45.1 ± 7.9 µM in data set [3] (read-out: Cytotoxicity (as of %Control) IC50 value, HT29, 72 h incubations, n=4); 45 µM in data set [3] (read-out: Cytotoxicity (as of %Control) IC50 value, HT29, 72 h incubations, n=4, listed as cisplatin); 180 ± 21 µM in data set [4] (read-out: Cytotoxicity (as of %Control) IC50 value, K562, 72 h incubations, n=4, NI is lack of cytotoxicity within the tested 0.1-200 μg/mL range); 180 µM in data set [4] (read-out: Cytotoxicity (as of %Control) IC50 value, K562, 72 h incubations, n=4, NI is lack of cytotoxicity within the tested 0.1-200 μg/mL range, listed as cisplatin).
As to `COc1ccc2c(c1)c(CC(=O)O)c(C)n2C(=O)c1ccc(Cl)cc1` [Indomethacin], the IC50 in data set [5] (Mus musculus, RAW264.7, 24 h) was 120 µM and 42.8 µg/mL; in data set [5], 119 ± 3.02 µM.

The values are drawn from paper PMC9587871 (Asian Pacific Journal of Cancer Prevention : APJCP, 2022).
